Reference: ChEMBL document CHEMBL2169799, “Synthesis and characterization of a novel prostate cancer-targeted phosphatidylinositol-3-kinase inhibitor prodrug” (J Med Chem, 2012)
The source made the active and inactive calls. The calls are words filed in the database; no cut-off is given here. *1 amine or outer side, *2 acyl side, *3 side chain or, on linkers, in order; H or OH if unused. Where a SMILES comes first, the peptide text is derived from it. The star is where a group is joined. X1 = O=c1cc(N2CCOCC2)oc2c(-c3ccc(CO*)cc3)cccc12; Morpholide = C1CN(*)CCO1; CO = O=C([*:1])[*:2]

How the values were obtained:
[1] = system: LNCaP C4-2; assay: Induction of apoptosis in human C4-2 cells expressing Luc-BAD assessed as increase in cleavage of PARP at 3 to 50 uM after 6 hrs by Western blotting; assay type: functional, cell-based
Method in brief: (§1)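 C4-2LucBAD cells seeded 4×10^5 per 6 cm dish, grown 48 h in RPMI 1640/10% FBS to ~80% confluence, then serum-free 18 h; treated 6 h (DMSO control). Caspase 3 fluorescence read every 15 min for 1 h, arbitrary units, means ± SEM, n=2; cleaved PARP (89 kDa) by Western blot of same samples.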

[2] = Prodrug activation in medium conditioned with human BT549 cells assessed as concentration of 4-(2-morpholino-4-oxo-4H-chromen-8-yl) benzyl-2-amino-4-methylpentanoate at 30 uM from 30 mins to 6 hrs by LC-ESI-MS analysis; assay type: cell-based; conditions: bt-549, 30 µM
Method in brief: (§2)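 Serum-free C4-2 or BT-549 cultures given compound, PBS control; media sampled at 30 min, 3 and 6 h. Released drug quantified by C18 UHPLC (water/methanol, 0.1% formic acid gradient) with positive ESI high-resolution Orbitrap MS at mass 496.2569, against standard curve; means ± SEM, n=3.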

[3] = system: LNCaP; assay: Inhibition of PI3 kinase in human LNCaP cells assessed as reduction of p-Akt T308 level after 3 hrs by Western blotting; assay type: cell-based
Method in brief: (§3)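 Cells at ~80% confluence (48 h after seeding 4×10^5 per 6 cm dish), kept serum-free (LNCaP in T-Medium with 2.5% FBS; U-87 MG in DMEM) and dosed over a concentration range for 3 h, PBS control; p-Akt T308 by Western blot, three independent experiments.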

[4] = system: C4-2; assay: Inhibition of PI3 kinase in human C4-2 cells expressing Luc-BAD assessed as reduction of p-Akt T308 level after 3 hrs by Western blotting; assay type: cell-based
Method in brief: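 Serum-free C4-2LucBAD cells (18 h starvation, RPMI 1640 base) dosed over a concentration range for 3 h, PBS control; p-Akt T308 immunoblot of lysates.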

[5] = Prodrug activation in medium conditioned with human C4-2 cells assessed as concentration of 4-(2-morpholino-4-oxo-4H-chromen-8-yl) benzyl-2-amino-4-methylpentanoate at 30 uM from 30 mins to 6 hrs by LC-ESI-MS analysis; assay type: cell-based; conditions: c4-2, 30 µM; method in brief: as §2
[6] = system: BT-549; assay: Inhibition of PI3 kinase in human BT549 cells exposed to C4-2 cells conditioned medium pre-incubated with compound for 6 hrs assessed as reduction of p-Akt T308 level by Western blotting; assay type: cell-based
Method in brief: (§4)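 Compound incubated 6 h at 37 °C, 5% CO2 in serum-free medium on C4-2 or BT-549 cells; medium then transferred to BT-549 cells for 3 h, PBS control; p-Akt T308 by Western blot.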

[7] = system: BT-549; assay: Inhibition of PI3 kinase in human BT549 cells exposed to BT549 cells conditioned medium pre-incubated with compound for 6 hrs assessed as reduction of p-Akt T308 level by Western blotting; assay type: cell-based; method in brief: as §4
[8] = system: BT-549; assay: Inhibition of PI3 kinase in human BT549 cells assessed as reduction of p-Akt T308 level after 3 hrs by Western blotting; assay type: cell-based; method in brief: as §3
[9] = system: U-87; assay: Inhibition of PI3 kinase in human U-87 cells assessed as reduction of p-Akt T308 level after 3 hrs by Western blotting; assay type: cell-based; method in brief: as §3
[10] = system: C4-2; assay: Inhibition of PI3 kinase in human C4-2 cells assessed as reduction of p-Akt T308 level after 3 hrs by Western blotting; assay type: cell-based
[11] = system: C4-2; assay: Inhibition of PI3 kinase in human C4-2 cells assessed as reduction of p-Akt T308 level at 30 uM by Western blotting; assay type: cell-based; conditions: TDE = time-dependent effect
[12] = system: LNCaP C4-2; assay: Induction of apoptosis in human C4-2 cells expressing Luc-BAD assessed as increase in caspase activity at 3 to 50 uM after 6 hrs by Caspase 3 assay; assay type: functional, cell-based; method in brief: as §1
[13] = system: BT-549; assay: Inhibition of PI3 kinase in human BT549 cells assessed as reduction of p-Akt T308 level at 30 uM after 30 mins to 6 hrs by Western blotting; assay type: cell-based
Method in brief: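 Serum-free BT-549 cells (RPMI 1640, 10% FBS, insulin during growth) exposed from 30 min to 6 h, PBS control; p-Akt T308 Western blot of cleared lysates, representative of three independent experiments.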

[14] = system: BT-549; assay: Inhibition of PI3 kinase in human BT549 cells exposed to 10 uM compound pre-incubated with 0.5 to 10^4 ng/mL PSA for 6 hrs assessed as reduction of p-Akt T308 levels after 30 mins by Western blotting; assay type: cell-based
Method in brief: (§5)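 Compound pre-incubated 6 h at 37 °C in 50 mM Tris-HCl, 0.1 M NaCl, pH 7.8 with purified active human semen PSA (0–104 ng/mL), then added to BT-549 cells for 30 min, DMSO control; p-Akt T308 Western blot, three independent experiments.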

[15] = system: BT-549; assay: Inhibition of PI3 kinase in human BT549 cells exposed to 10 uM compound pre-incubated in absence of PSA for 6 hrs assessed as reduction of p-Akt T308 levels after 30 mins by Western blotting; assay type: cell-based; method in brief: as §5
[16] = system: C4-2; assay: Inhibition of PI3 kinase in human C4-2 cells assessed as reduction of p-Akt T308 level after 30 mins by Western blotting; assay type: cell-based
[17] = system: BT-549; assay: Inhibition of PI3 kinase in human BT549 cells assessed as reduction of p-Akt T308 level after 30 mins by Western blotting; assay type: cell-based
[18] = system: BT-549; assay: Inhibition of PI3 kinase in human BT549 cells assessed as complete reduction of p-Akt T308 level at 30 µM after 30 mins by Western blotting; assay type: cell-based
[19] = system: C4-2; assay: Inhibition of PI3 kinase in human C4-2 cells assessed as complete reduction of p-Akt T308 level at 30 µM after 30 mins by Western blotting; assay type: cell-based

Q: Which Activity [1] does the source give for `CC(C)C[C@H](NC(=O)[C@H](CCCCN)NC(=O)[C@H](CO)NC(=O)[C@H](CO)NC(=O)[C@H](Cc1cnc[nH]1)NC(=O)[C@H](CCC(=O)O)NC(=O)[C@H](CC(C)C)NC(=O)N1CCOCC1)C(=O)N[C@@H](CCC(N)=O)C(=O)N[C@@H](CC(C)C)C(=O)OCc1ccc(-c2cccc3c(=O)cc(N4CCOCC4)oc23)cc1` ({Morpholide-CO}-LEHSSKLQL-X1) here?
A: Active

Q: What about the Drug metabolism [2] of the same molecule?
A: Not Active

Q: And the inhibition [3]?
A: Dose-dependent effect

Q: What about the inhibition [4] of the same molecule?
A: Dose-dependent effect

Q: What about the Drug metabolism [5] of the same molecule?
A: Active

Q: What about the inhibition [6] of the same molecule?
A: Active

Q: And the inhibition [7]?
A: inactive

Q: And the inhibition [8]?
A: inactive

Q: And the inhibition [9]?
A: inactive

Q: And the inhibition [10]?
A: Dose-dependent effect

Q: What about the inhibition [11] of the same molecule?
A: tde

Q: And the Activity [12]?
A: Active

Q: What about the inhibition [13] of the same molecule?
A: inactive

Q: And the inhibition [14]?
A: Active

Q: And the inhibition [15]?
A: inactive

Q: Which results are given for `CC(C)C[C@H](N)C(=O)OCc1ccc(-c2cccc3c(=O)cc(N4CCOCC4)oc23)cc1`?
A: inhibition [16]: Dose-dependent effect; inhibition [17]: Dose-dependent effect; inhibition [18]: Active; inhibition [19]: Active
